{"source": "ChEMBL document CHEMBL4007489", "about": "“First Bispecific Inhibitors of the Epidermal Growth Factor Receptor Kinase and the NF-κB Activity As Novel Anticancer Agents” (J Med Chem, 2017)", "key": {"[1]": {"molecular_target": "T1, Proteasome component C5 (Homo sapiens) (UniProt P20618)", "T1 sequence (whole entry)": "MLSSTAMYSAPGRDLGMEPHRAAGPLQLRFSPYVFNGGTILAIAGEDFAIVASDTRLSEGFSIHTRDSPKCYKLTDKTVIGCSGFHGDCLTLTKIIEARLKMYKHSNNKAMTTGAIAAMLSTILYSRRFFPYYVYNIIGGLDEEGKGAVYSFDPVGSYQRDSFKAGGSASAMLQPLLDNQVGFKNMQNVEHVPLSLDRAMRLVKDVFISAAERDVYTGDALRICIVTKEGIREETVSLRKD", "settings": "1 uM"}, "[2]": {"molecular_target": "Transcription factor p65 (Homo sapiens) (UniProt Q04206)", "sequence (Q04206 whole entry, the tested form may be a part)": "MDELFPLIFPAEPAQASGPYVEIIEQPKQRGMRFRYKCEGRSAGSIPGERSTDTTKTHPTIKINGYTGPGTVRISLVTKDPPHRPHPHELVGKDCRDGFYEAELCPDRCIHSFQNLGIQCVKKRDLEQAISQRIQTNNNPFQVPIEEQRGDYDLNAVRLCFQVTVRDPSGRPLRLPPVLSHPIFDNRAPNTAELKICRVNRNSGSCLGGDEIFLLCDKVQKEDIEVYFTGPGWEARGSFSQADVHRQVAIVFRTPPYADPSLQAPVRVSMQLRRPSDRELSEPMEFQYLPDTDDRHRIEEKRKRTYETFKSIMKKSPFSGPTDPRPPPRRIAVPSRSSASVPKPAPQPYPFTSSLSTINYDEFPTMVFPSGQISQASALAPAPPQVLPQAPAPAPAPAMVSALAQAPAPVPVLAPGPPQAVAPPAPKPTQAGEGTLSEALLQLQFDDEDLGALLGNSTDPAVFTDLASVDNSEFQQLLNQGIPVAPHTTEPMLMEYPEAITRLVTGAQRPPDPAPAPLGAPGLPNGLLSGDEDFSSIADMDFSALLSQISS", "assay": "Inhibition of IL-1beta-stimulated nuclear translocation of GFP-tagged NF-kappaB-p65 (unknown origin) expressed in CHO cells preincubated with IL-1beta for 30 mins followed by compound addition by fluorescence assay", "format": "cell-based", "how_it_was_run": "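A GFP-NF-κB-p65 fusion was used; cells were stimulated for 30 min with 25 ng/mL IL-1β. Translocation of the fusion protein from cytoplasm to nucleus was imaged, and the system automatically quantified the ratio of cytoplasmic to nuclear fluorescence per well.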"}, "[3]": {"molecular_target": "T2, Proteasome Macropain subunit MB1 (Homo sapiens) (UniProt P28074)", "T2 sequence (whole entry)": "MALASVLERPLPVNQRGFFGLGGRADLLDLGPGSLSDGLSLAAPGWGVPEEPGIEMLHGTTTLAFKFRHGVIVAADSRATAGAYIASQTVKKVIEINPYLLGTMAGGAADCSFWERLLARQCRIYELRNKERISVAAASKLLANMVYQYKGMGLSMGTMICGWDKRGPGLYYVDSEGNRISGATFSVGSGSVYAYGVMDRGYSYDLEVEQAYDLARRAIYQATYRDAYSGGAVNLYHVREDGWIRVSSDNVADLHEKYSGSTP", "assay": "Inhibition of chymotrypsin like activity of 26S proteasome derived from human MDA-MB-231 cells at 1 uM", "how_it_was_run": "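Total protein extract from MDA-MB-231 cells served as the source of 26S proteasome. Trypsin-like, chymotrypsin-like and caspase-like activities were each measured with a specific fluorigenic peptide substrate.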"}, "[4]": {"molecular_target": "Proteasome Macropain subunit (Homo sapiens) (UniProt P49721)", "sequence (P49721 whole entry)": "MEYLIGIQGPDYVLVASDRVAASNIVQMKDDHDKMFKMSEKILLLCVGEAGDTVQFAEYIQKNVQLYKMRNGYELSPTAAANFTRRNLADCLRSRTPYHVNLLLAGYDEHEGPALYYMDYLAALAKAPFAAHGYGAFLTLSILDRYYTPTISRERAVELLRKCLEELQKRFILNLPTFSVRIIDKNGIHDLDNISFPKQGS", "settings": "1 uM"}, "[5]": {"organism": "Homo sapiens", "assay": "Inhibition of TNFalpha-stimulated NF-kappaB (unknown origin) expressed in human U937 cells at 5 uM incubated for 3 hrs followed by TNFalpha stimulation measured after 2.5 hrs by luciferase reporter gene assay", "format": "cell-based"}, "[6]": {"molecular_target": "T3, Epidermal growth factor receptor (Homo sapiens, UniProt P00533)", "T3 sequence (P00533 whole entry)": "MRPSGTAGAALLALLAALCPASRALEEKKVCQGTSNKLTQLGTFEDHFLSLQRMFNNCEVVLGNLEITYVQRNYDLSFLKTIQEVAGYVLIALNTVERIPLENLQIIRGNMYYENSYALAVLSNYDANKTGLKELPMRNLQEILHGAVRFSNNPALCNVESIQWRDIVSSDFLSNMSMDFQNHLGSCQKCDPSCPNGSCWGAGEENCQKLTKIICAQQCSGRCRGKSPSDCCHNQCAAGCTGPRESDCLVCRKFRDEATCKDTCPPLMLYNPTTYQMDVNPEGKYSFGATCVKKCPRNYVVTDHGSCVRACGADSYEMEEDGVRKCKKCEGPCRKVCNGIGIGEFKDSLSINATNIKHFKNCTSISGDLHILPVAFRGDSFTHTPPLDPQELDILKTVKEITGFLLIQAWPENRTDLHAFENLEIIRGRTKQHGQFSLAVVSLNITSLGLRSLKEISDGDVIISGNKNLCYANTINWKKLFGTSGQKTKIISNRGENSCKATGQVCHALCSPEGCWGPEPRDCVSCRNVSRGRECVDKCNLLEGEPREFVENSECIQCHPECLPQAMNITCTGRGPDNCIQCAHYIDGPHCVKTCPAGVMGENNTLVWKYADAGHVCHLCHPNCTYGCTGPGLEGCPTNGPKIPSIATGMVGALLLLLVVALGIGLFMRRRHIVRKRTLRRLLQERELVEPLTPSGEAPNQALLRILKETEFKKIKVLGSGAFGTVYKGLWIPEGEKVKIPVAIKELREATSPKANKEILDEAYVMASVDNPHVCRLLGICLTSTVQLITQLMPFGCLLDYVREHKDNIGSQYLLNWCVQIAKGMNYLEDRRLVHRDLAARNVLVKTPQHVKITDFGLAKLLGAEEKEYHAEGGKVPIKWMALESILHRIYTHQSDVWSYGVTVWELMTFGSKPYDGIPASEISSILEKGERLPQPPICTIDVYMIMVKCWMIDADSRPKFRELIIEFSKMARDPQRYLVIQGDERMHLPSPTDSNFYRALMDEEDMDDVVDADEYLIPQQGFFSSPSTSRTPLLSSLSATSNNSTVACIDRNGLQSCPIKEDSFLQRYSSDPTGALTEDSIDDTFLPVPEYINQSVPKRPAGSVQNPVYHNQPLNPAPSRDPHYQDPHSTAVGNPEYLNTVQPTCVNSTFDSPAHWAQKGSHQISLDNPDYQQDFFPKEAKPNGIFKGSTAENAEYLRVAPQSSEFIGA", "settings": "at 150 nM"}, "[7]": {"molecular_target": "T3, Epidermal growth factor receptor", "assay": "biochemical", "format": "cell-based"}, "[8]": {"tested_on": "MDA-MB-231", "assay": "Growth inhibition of human MDA-MB-231 cells at 20 uM after 48 hrs by MTT assay", "format": "functional, cell-based", "how_it_was_run": "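MDA-MB-231 cells seeded at 45000 per well and left to adhere overnight; compounds added after 24 h. Incubated a further 48 h at 37 °C. MTT added for 1 h, then cells lysed with 10% SDS in 0.01 N HCl for at least 2 h at 37 °C. Absorbance read at 570 nm.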"}, "[9]": {"assay": "cells", "format": "cell-based", "settings": "Homo sapiens, U-937"}, "[10]": {"molecular_target": "T4, Receptor-interacting serine/threonine-protein kinase 2 (Homo sapiens, UniProt O43353)", "T4 sequence (O43353 whole entry)": "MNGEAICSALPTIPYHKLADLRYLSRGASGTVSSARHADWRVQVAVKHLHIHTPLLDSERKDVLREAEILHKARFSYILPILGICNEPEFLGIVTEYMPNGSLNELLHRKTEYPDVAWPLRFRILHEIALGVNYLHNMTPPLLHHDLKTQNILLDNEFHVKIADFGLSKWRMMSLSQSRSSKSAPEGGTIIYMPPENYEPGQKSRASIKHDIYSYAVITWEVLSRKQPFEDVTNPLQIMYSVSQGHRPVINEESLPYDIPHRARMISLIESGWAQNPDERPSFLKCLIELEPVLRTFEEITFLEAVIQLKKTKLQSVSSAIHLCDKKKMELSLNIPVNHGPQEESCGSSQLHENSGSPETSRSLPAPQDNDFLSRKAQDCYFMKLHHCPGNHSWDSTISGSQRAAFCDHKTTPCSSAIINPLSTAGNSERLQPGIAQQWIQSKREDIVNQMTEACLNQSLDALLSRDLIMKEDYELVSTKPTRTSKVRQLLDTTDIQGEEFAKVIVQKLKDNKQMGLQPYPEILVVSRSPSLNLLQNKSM", "assay": "Inhibition of TNFalpha-stimulated RIPK2 in human U937 cells assessed as residual activity at 10 uM in presence of ATP relative to control", "format": "cell-based"}, "[11]": {"molecular_target": "Mitogen-activated protein kinase 14 (Homo sapiens) (UniProt Q16539)", "sequence (Q16539 whole entry)": "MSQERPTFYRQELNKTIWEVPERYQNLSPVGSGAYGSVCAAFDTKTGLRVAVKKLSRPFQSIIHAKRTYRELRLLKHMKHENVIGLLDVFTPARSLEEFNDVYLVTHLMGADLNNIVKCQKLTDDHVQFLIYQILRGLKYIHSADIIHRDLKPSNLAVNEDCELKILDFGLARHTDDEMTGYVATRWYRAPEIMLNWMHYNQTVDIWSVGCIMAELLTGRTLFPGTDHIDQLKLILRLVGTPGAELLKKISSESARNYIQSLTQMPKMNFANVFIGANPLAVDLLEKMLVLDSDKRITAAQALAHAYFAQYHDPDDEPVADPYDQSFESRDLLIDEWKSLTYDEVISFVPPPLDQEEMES", "assay": "Inhibition of TNFalpha-stimulated SAPK2a in human U937 cells assessed as residual activity at 10 uM in presence of ATP relative to control", "format": "cell-based"}, "[12]": {"molecular_target": "Serine/threonine-protein kinase TBK1 (Homo sapiens) (UniProt Q9UHD2)", "assay": "Inhibition of TNFalpha-stimulated TBK1 in human U937 cells assessed as residual activity at 10 uM in presence of ATP relative to control", "format": "cell-based"}, "[13]": {"molecular_target": "Protein kinase C zeta type (Homo sapiens) (UniProt Q05513)", "sequence (Q05513 whole entry)": "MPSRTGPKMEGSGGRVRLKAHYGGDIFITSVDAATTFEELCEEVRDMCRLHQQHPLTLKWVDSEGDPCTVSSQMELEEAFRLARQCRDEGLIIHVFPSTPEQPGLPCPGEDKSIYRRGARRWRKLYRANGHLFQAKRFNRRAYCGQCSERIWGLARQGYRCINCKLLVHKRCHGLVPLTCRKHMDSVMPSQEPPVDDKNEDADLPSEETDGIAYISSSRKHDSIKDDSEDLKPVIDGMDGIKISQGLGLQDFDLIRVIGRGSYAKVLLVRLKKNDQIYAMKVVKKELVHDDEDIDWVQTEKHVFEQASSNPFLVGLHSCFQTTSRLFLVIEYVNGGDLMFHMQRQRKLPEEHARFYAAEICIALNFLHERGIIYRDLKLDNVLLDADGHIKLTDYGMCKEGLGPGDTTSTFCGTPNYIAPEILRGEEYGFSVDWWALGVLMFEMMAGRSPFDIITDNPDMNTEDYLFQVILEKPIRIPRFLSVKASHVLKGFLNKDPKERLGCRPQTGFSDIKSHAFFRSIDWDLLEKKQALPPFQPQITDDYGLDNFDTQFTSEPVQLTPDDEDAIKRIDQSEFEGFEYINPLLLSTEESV", "assay": "Inhibition of TNFalpha-stimulated PKCzeta in human U937 cells assessed as residual activity at 10 uM in presence of ATP relative to control", "format": "cell-based"}, "[14]": {"tested_on": "MDA-MB-231", "assay": "cells", "format": "functional", "settings": "Homo sapiens, MDA-MB-231, 48 h"}, "[15]": {"molecular_target": "Inhibitor of nuclear factor kappa-B kinase subunit alpha (Homo sapiens) (UniProt O15111)", "sequence (O15111 whole entry)": "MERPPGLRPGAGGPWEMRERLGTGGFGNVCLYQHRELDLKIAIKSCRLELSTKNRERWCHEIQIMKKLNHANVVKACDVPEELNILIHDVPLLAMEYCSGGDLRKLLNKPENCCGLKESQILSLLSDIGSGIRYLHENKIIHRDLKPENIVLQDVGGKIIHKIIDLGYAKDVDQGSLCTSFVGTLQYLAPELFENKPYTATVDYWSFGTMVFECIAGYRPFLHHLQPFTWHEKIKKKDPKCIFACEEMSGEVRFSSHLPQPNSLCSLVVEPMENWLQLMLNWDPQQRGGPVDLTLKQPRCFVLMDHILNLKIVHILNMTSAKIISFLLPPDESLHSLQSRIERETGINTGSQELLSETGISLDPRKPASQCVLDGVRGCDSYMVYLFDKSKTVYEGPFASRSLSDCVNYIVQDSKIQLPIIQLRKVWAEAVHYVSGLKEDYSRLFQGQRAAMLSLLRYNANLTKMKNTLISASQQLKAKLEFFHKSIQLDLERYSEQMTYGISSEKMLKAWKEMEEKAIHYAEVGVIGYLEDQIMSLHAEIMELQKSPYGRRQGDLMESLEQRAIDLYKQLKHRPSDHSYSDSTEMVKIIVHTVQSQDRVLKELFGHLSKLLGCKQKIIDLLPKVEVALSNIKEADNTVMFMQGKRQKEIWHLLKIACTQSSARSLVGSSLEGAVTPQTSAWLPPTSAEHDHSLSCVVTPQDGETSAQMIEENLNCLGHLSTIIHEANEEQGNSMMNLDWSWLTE", "assay": "Inhibition of TNFalpha-stimulated IKKalpha in human U937 cells assessed as residual activity at 10 uM in presence of ATP relative to control", "format": "cell-based"}, "[16]": {"molecular_target": "Mitogen-activated protein kinase kinase kinase 7 (Homo sapiens) (UniProt O43318)", "assay": "Inhibition of TNFalpha-stimulated TAK1 in human U937 cells assessed as residual activity at 10 uM in presence of ATP relative to control", "format": "cell-based"}, "[17]": {"molecular_target": "Inhibitor of nuclear factor kappa-B kinase subunit beta (Homo sapiens) (UniProt O14920)", "sequence (O14920 whole entry)": "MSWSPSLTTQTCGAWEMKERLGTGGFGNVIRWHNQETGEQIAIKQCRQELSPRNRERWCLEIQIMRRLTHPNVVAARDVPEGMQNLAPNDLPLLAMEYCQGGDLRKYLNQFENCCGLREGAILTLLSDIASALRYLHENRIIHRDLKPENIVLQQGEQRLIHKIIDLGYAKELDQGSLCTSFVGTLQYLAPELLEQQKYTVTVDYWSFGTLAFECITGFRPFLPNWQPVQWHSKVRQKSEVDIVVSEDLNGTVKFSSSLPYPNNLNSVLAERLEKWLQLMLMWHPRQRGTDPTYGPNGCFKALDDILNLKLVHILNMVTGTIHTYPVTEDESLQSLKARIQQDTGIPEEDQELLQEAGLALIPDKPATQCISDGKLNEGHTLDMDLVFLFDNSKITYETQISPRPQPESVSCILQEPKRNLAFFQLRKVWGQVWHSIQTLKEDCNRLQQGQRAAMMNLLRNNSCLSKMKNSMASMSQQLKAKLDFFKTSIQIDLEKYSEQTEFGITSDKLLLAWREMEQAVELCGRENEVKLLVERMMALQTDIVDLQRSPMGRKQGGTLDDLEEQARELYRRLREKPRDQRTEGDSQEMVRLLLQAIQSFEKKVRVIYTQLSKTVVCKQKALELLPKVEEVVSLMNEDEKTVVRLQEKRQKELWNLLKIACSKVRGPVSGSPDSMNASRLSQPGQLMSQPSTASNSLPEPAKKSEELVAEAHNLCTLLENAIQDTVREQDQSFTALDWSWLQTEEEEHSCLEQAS", "assay": "Inhibition of TNFalpha-stimulated IKKbeta in human U937 cells assessed as residual activity at 10 uM in presence of ATP relative to control", "format": "cell-based"}, "[18]": {"molecular_target": "T4, Receptor-interacting serine/threonine-protein kinase 2", "assay": "Inhibition of TNFalpha-stimulated RIPK2 in human U937 cells in presence of 5 uM ATP", "format": "cell-based"}, "[19]": {"organism": "Homo sapiens", "settings": "at 10 µM"}, "[20]": {"molecular_target": "Protein kinase C iota type (Homo sapiens) (UniProt P41743)", "assay": "Inhibition of TNFalpha-stimulated PKCI in human U937 cells assessed as residual activity at 10 uM in presence of ATP relative to control", "format": "cell-based"}}, "note": "Calls of active or inactive are those of the source. The calls are words filed in the database; no cut-off is given here."}
{"smiles": "CC(C)C[C@H](NC(=O)[C@H](Cc1ccccc1)NC(=O)c1cnccn1)B(O)O", "values": [{"measurement": "inhibition", "setting": "[1]", "value": "Active"}, {"measurement": "inhibition", "setting": "[2]", "value": "Dose-dependent effect"}, {"measurement": "inhibition", "setting": "[3]", "value": "Active"}, {"measurement": "inhibition", "setting": "[4]", "value": "Active"}]}
{"smiles": "S=C(Nc1ccc2ncnc(Nc3cccc(Cl)c3)c2c1)Nc1ncc(Cl)s1", "values": [{"measurement": "inhibition", "setting": "[5]", "value": 88.2, "unit": "%"}, {"measurement": "inhibition", "setting": "[6]", "value": 60, "unit": "%"}, {"measurement": "IC50", "setting": "[7]", "value": 120, "unit": "nM"}, {"measurement": "growth inhibition (GI)", "setting": "[8]", "value": "inactive"}, {"measurement": "IC50", "setting": "[9]", "value": 700, "unit": "nM"}]}
{"smiles": "S=C(NCc1ccccc1)Nc1ccc2ncnc(Nc3cccc(Br)c3)c2c1", "values": [{"measurement": "inhibition", "setting": "[6]", "value": 86.1, "unit": "%"}, {"measurement": "IC50", "setting": "[7]", "value": 17.2, "unit": "nM"}, {"measurement": "Activity", "setting": "[10]", "value": 54, "unit": "%"}, {"measurement": "Activity", "setting": "[11]", "value": 78, "unit": "%"}, {"measurement": "Activity", "setting": "[12]", "value": 92, "unit": "%"}, {"measurement": "Activity", "setting": "[13]", "value": 92, "unit": "%"}, {"measurement": "GI50", "setting": "[14]", "value": 9500, "unit": "nM"}, {"measurement": "Activity", "setting": "[15]", "value": 117, "unit": "%"}, {"measurement": "IC50", "setting": "[9]", "value": 4100, "unit": "nM"}, {"measurement": "Activity", "setting": "[16]", "value": 106, "unit": "%"}, {"measurement": "Activity", "setting": "[17]", "value": 100, "unit": "%"}, {"measurement": "IC50", "setting": "[18]", "value": "> 10000", "unit": "nM"}, {"measurement": "inhibition", "setting": "[19]", "value": 97, "unit": "%"}, {"measurement": "Activity", "setting": "[20]", "value": 106, "unit": "%"}]}
